Results reported in ChEMBL document CHEMBL5038600, “Discovery of M-1121 as an Orally Active Covalent Inhibitor of Menin-MLL Interaction Capable of Achieving Complete and Long-Lasting Tumor Regression” (J Med Chem, 2021).
The source made the active and inactive calls. The rule behind the calls is not given here.

Legend:
Menin (Homo sapiens) [1] = target: T1, Menin (Homo sapiens) (UniProt O00255); test: Binding affinity to recombinant human menin protein assessed as covalent complex formation incubated for 10 mins by LC/MS analysis; design: concentration or dose not given beside the values
T1 sequence (whole entry): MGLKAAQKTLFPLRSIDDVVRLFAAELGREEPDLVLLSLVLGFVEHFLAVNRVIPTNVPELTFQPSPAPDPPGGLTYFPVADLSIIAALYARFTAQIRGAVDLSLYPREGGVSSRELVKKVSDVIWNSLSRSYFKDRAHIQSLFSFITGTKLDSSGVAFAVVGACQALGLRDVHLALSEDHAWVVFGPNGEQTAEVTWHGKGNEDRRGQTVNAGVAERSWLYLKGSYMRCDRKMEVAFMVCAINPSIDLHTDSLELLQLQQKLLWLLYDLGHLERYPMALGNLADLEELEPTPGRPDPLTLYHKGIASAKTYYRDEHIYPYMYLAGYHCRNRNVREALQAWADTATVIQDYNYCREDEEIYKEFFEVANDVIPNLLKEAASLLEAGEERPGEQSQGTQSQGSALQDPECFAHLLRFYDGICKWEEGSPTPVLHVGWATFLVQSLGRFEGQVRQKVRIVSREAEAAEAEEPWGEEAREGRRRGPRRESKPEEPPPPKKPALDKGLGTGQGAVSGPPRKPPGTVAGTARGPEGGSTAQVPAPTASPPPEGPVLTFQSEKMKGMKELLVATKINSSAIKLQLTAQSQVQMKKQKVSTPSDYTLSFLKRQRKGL

SEM cells = test: Anti-proliferative activity against human SEM cells harboring MLL/AF4 fusion protein assessed as cell growth inhibition measured after 4 days by Cell Titre Glo Luminescent Cell viability assay; format: functional, cell-based; details: 96 h
In short: (§1)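 Leukemia lines plated in triplicate in RPMI 1640 at 37 °C, 5% CO2. 9-point dose response from 10 μM top concentration with 1:3 serial dilutions, 0.1% DMSO final; DMSO vehicle control column. Cellular ATP read by CellTiter-Glo at day 0 and after 4 days. Averages from three independent experiments.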

MV4-11 [2] = test: Suppression of MEIS1 gene expression in human MV4-11 cells at 30 nM measured after 24 hrs by qRT-PCR analysis; format: functional, cell-based
[3] = Protein binding in rat plasma at 1 uM incubated for 5 hrs by liquid chromatography-tandem mass spectrometry; format: ADME, cell-free
In short: (§2)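 Equilibrium dialysis: plasma spiked at 1 μM against dialysis buffer, shaken 5 h at 37 °C, with warfarin and quinidine (1 μM) as controls. Samples matrix-matched, quenched with acetonitrile containing imipramine internal standard, and analysed by LC-MS/MS. Percent bound computed from peak area ratios.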

[4] = Anti-proliferative activity against human OCI-AML-4 cells harboring MLL-ENL fusion protein assessed as cell growth inhibition measured after 4 days by Cell Titre Glo Luminescent Cell viability assay; format: functional, cell-based; details: OCI-AML-4, 96 h; in short: as §1
Menin (Homo sapiens) [5] = target: T1, Menin (Homo sapiens); test: Binding affinity to recombinant human menin protein assessed as covalent complex formation measured after overnight incubation by LC/MS analysis; design: concentration or dose not given beside the values
Menin (Homo sapiens) [6] = target: T1, Menin (Homo sapiens); test: Binding affinity to recombinant human menin protein assessed as covalent complex formation incubated for 1 hrs by LC/MS analysis; design: concentration or dose not given beside the values
In short: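 Menin (25 mg/mL in 25 mM Tris pH 8.0, 150 mM NaCl, 5 mM DTT) incubated with compound at a 1:1.2 protein:compound molar ratio for 1 h or overnight at 4 °C. Diluted to 1 mg/mL, then reverse-phase C4 LC with a 5–100% MeCN/0.2% formic acid gradient and Q-TOF mass spectrometry to detect the covalent adduct.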

MV4-11 [7] = test: Anti-tumor activity against luciferase-tagged human MV4-11 cells xenografted in NCG mouse assessed as decreased intensity of whole body bioluminescence signal at 150 mg/kg, po administered daily for 4 days measured after 48 hrs by bioluminescence analysis; format: functional, organism-based; details: time 4.0 day
In short: (§3)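 Female NCG mice, 5–6 weeks old, given 5×10^6 luciferase-tagged MV4;11 cells IV via tail vein. Randomized at log-phase disease (day 27). Dosed 150 mg/kg oral gavage daily for 4 days in MC/Tween 80 vehicle. Read-outs 48 h after the last dose, five mice per group, mean ± SEM: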

[8] = Volume of distribution at steady state in C57BL/6 mouse at 1 mg/kg, iv; format: ADME, organism-based; details: in vivo, read-out: Vdss
In short: (§4)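 Female C57BL/6 mice, single IV dose of 1 mg/kg given as a solution in 10% NMP, 10% Solutol HS15 and 80% saline. Parameters come from the plasma concentration–time profile.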

MV4-11 [9] = test: Anti-tumor activity against human MV4-11 cells xenografted in SCID mouse assessed as tumor regrowth at 300 mg/kg, po qd administered daily for 15 days; format: functional, organism-based; details: time 15.0 day
In short: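 Female C.B-17 SCID mice, 5–6 weeks old, implanted subcutaneously in the right flank with 5×10^6 MV4;11 cells in 1:1 Matrigel. Randomized at about 200 mm3. Dosed 300 mg/kg by oral gavage once daily for 15 days in 0.5% MC (400 cP) + 0.2% Tween 80 at 10 mL/kg. Body weight measured daily; caliper volume (0.5×W×W×L) three times weekly.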

[10] = Protein binding in mouse plasma at 1 uM incubated for 5 hrs by liquid chromatography-tandem mass spectrometry; format: ADME, cell-free; in short: as §2
[11] = Tmax in C57BL/6 mouse at 5 mg/kg, po; format: ADME, organism-based; details: in vivo
In short: (§5)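 Female C57BL/6 mice, single oral dose of 5 mg/kg in 0.5% methyl cellulose + 0.2% Tween 80 (w/w). Bioavailability is calculated against the 1 mg/kg IV arm.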

MEG-01 = test: Anti-proliferative activity against human MEG-01 cells harboring MLL wild-type protein assessed as cell growth inhibition measured after 4 days by Cell Titre Glo Luminescent Cell viability assay; format: functional, cell-based; details: MEG-01, 96 h; in short: as §1
Menin (Homo sapiens) [12] = target: T1, Menin (Homo sapiens); test: Binding affinity to recombinant human menin protein assessed as covalent complex formation incubated for 30 mins by LC/MS analysis; design: concentration or dose not given beside the values
MV4-11 [13] = test: Suppression of HOXA9 gene expression in human MV4-11 cells at 10 nM measured after 24 hrs by qRT-PCR analysis; format: functional, cell-based
[14] = Protein binding in human plasma at 1 uM incubated for 5 hrs by liquid chromatography-tandem mass spectrometry; format: ADME, cell-free; in short: as §2
[15] = Toxicity in NCG mouse xenografted with luciferase-tagged MV4-11 cells assessed as change in body weight at 150 mg/kg, po administered daily for 4 days measured after 48 hrs; format: organism-based; details: in vivo, 96 h, time 4 day; in short: as §3
[16] = GSH reactivity in pH 7.4 assessed as conjugation half life at pH 7.4; format: physicochemical
[17] = AUC (0 to infinity) in C57BL/6 mouse at 1 mg/kg, iv; format: ADME, organism-based; design: time infinity, route intravenous, dose 1 mg/kg; details: in vivo; in short: as §4
[18] = Cmax in C57BL/6 mouse at 5 mg/kg, po; format: ADME, organism-based; design: route oral, dose 5 mg/kg; details: in vivo; in short: as §5
MV4-11 [19] = test: Anti-proliferative activity against human MV4-11 cells harboring MLL/AF4 fusion protein assessed as cell growth inhibition measured after 4 days by Cell Titre Glo Luminescent Cell viability assay; format: functional, cell-based; details: MV4-11, 96 h
[20] = Toxicity in SCID mouse xenografted with human MV4-11 cells assessed as change weight loss at 100 mg/kg, po administered daily for 26 days; format: organism-based; details: in vivo, 624 h, time 26 day
In short: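 Female C.B-17 SCID mice bearing subcutaneous MV4;11 flank tumors (5×10^6 cells with Matrigel 1:1), treated once tumors averaged about 100 mm3. Dosed 100 mg/kg daily by oral gavage for 26 days in 0.5% MC + 0.2% Tween 80 vehicle. Body weight measured daily.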

Activity (Menin (Homo sapiens) [1]): 27%
PPB [3]: 87.5%
Activity (Menin (Homo sapiens) [5]): 100%
Activity (Menin (Homo sapiens) [6]): 66%
Vd [8]: 0.33 L/kg
PPB [10]: 99.3%
Tmax [11]: 2 h
Activity (Menin (Homo sapiens) [12]): 59%
PPB [14]: 90.7%
t1/2 [16]: 89 min
AUC(0-inf) [17]: 17600 ng·h/mL
Cmax [18]: 4150 ng/mL
IC50 (MV4-11 [19]): 10.3 nM
Structure (SMILES): C=CC(=O)N1C[C@@H]2C[C@H]1CN2S(=O)(=O)c1ccc(N2CC(CN3CCC([C@@](CN4CCC4)(c4cccc(F)c4)[C@H]4CCC[C@@H]4NC(=O)OC)CC3)(OC)C2)cc1
IC50 (SEM cells): 51 nM
inhibition (MV4-11 [2]): Active
IC50 [4]: 3 nM
Activity (MV4-11 [7]): Active
Activity (MV4-11 [9]): Active
IC50 (MEG-01): > 10 µM
inhibition (MV4-11 [13]): Active
Activity [15]: Non-Toxic
Activity [20]: Non-Toxic
